AI-2 QS mod = modulators of Vibrio harveyi AI-2 quorum sensing system. Vibrio harveyi JMH597 AI-2 luminescence/OD600 ratio, 9 h; hits give low values; strain lacks LuxN and CqsS sensors; 0 = neutral-control median. activity change, % at 7.5 µM. 300,000 tested, 0.4% active. AID 2094; in the data active means activity change below about -75%, passing the limit was not always enough; inconclusive means no clear call, values can overlap the other calls;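 further: luminescence divided by OD600 gain over 9 h not by final OD600 alone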
Runt-SMMHC FRET = blocks binding of human RUNX1 Runt domain to CBFb-SMMHC. Cerulean-Runt/Venus-CBFb-SMMHC FRET ratio 530/480, 1 h. 220,000 tested, 0.74% active. Q01196+Q13951. inhibition, % at 20 µM;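 active means mean inhibition across duplicate retests at 20 µM reaching about 50%, limit read from the data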;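 further: 0% = DMSO wells and 100% = wells with excess untagged CBFb-SMMHC; inhibitors lower the FRET ratio by blocking Runt binding to CBFb-SMMHC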
RanGTP-Impb inh = disruptors of Ran-importin-beta complex formation – biochemical, FRET, CFP-Ran, YFP-importin-beta, homogeneous, primary screen; cell-free CFP-Ran/YFP-importin-beta FRET ratio; inhibition, % (no concentration beside the values); 300,000 tested, 1.1% active; AID 2216;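 active means more than half of the replicate wells show a fall in the fluorescence ratio signal beyond about 16%, limit read from the data, passing the limit was not always enough; inconclusive means exactly half of the replicate wells pass the set limit; inactive means fewer than half of replicates pass the limit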;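 further: 0% = DMSO wells and 100% = Ran loaded with GDP instead of GTP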
proKLK7 act = activates the human kallikrein-7 zymogen; purified proKLK7, EDANS-DABCYL substrate fluorescence; 100% is mature enzyme control, 0% vehicle; AID 652039; activation, % at 7 µM; 370,000 tested, 0.9% active; P49862;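 active means activation above the mean of all tested compounds plus 3 SD, computed per campaign excluding outliers beyond control limits, cut at about 13% in these data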
Target sequence (P49862 whole entry, looked up): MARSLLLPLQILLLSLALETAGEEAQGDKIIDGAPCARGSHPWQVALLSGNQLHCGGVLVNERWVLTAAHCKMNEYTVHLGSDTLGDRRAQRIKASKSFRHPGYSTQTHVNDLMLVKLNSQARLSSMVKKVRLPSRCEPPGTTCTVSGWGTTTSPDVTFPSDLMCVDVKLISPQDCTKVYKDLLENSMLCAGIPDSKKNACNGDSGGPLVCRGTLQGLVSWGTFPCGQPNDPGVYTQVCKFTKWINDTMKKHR
Runt-CBFb FRET = Runt domain-CBFb interaction inhibition | Q01196+Q13951 | Cerulean-Runt/Venus-CBFb FRET ratio 530/480, 1 h | inhibition, % at 20 µM | 220,000 tested, 0.46% active | AID 1496;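 active means inhibition over about 50% at 20 µM in the single-dose screen, limit read from the data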;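 further: 0% = DMSO wells and 100% = excess unlabeled CBFb competitor control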
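Assay system: Cerulean-Runt domain fusion protein, energy donor; Signal: fluorescence energy transfer, 422 nm excitation, 530/480 nm emission; Timing: 1 h compound exposure, room temperature; Control set: unlabeled CBFb; Medium: Tris buffer pH 7.5 with salts and BSA; Compound: single test concentration of 20 µM, 1% DMSO final; Probe or stimulus: Venus-CBFb 100 nM.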
Wee1 degr inh = human Wee1 degradation inhibition, primary screen. HeLa Luc-Wee1K328M stability, luciferase luminescence; 100% = proteasome inhibitor MG132 effect. reporter increase, % at 5 µM. 220,000 tested, 1.2% active. AID 1321;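 active means activation above the mean of all tested compounds plus 3 SD, set per screening run, cut at about 8.8% in these data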;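 further: cells exposed to compound for 20 h before luminescence read; 0% = DMSO alone and 100% = MG132 at 30 µM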
* hit, by the source's call; ? = inconclusive; · = no result shown. An excerpt weighted towards active compounds, which were near 2.9% of everything screened.

SMILES | AI-2 QS mod | Runt-SMMHC FRET | RanGTP-Impb inh | proKLK7 act | Runt-CBFb FRET | Wee1 degr inh
CCCN(CCC)C(=O)Nc1cc(Cl)ccc1OC | 23 | -6 | -9 | 0 | -1 | 1
O=C(NCCNc1nccc(C(F)(F)F)n1)c1cccs1 | 19 | 2 | 0 | 1 | -1 | 9.2*
CC(C(=O)Nc1ccc2c(c1)OCCO2)N(C)CC(=O)Nc1ccccc1Br (configuration not stated) | · | · | · | 0 | · | ·
Cc1ccc(O)c(C(=O)c2cc(C#N)c(=O)n(-c3nccs3)c2)c1 | 42 | -79 | 0 | 17* | -64 | 1
Cc1c(NC(=O)CN2C(=O)C3C4C=CC(C4)C3C2=O)c(=O)n(-c2ccccc2)n1C (configuration not stated) | 40 | 34 | 9 | 0 | 12 | 1
NS(=O)(=O)c1ccccc1 | 5 | 2 | -1 | 0 | 3 | 14*
CCNc1nc(SCC(N)=O)nc2sc3c(c12)CCN(C)C3 | 18 | · | 48* | 1 | · | ·
Cc1c(CN(C)C(=O)/C=C/c2ccc([N+](=O)[O-])cc2)cnn1C | 13 | -1 | 1 | 0 | 0 | 8.9*
O=C(c1ccc(F)cc1)c1ccc(N2CCCCC2)cc1 | -23 | · | ? | 0 | · | ·
COc1ccc(N=Cc2nc(-c3ccco3)oc2O)cc1 | 3 | 5 | 20* | 0 | 1 | 1
COc1ccc(N(CC(=O)Nc2cccc(SC)c2)S(C)(=O)=O)cc1 | 24 | -1 | -1 | 0 | -2 | 9.2*
N=c1oc2ccccc2cc1-c1nc(-c2ccccc2)cs1 | 12 | -160 | 44* | -20 | -60 | 2
C(=C/c1nccc2c1[nH]c1ccccc12)/c1ccc2c(c1)OCO2 | 28 | 53* | 120* | -11 | 26 | 0
CCCNC(=O)NC(=O)CSc1ccc2c(c1)OCCO2 | · | 1 | · | 0 | 0 | 4
Cc1ccc(C(=O)CN(Cc2ccccc2)C2=NCCS2)cc1 | 27 | 0 | -3 | 1 | 0 | 10*
Cc1ccc2c(c1)nnn2C1CCN(CC(=O)Nc2ccccc2N2CCOCC2)CC1 | 12 | 2 | 4 | · | 84* | -2
Cc1cc(NC(=O)CN2C(=O)NC(C)(c3ccccc3)C2=O)no1 (configuration not stated) | -38 | 2 | 2 | 1 | 0 | -2
CC(C)C[C@@H](CO)N1CCN(Cc2ccc([N+](=O)[O-])cc2)CCC1=O | 17 | · | -1 | 0 | · | ·
CCc1nc2c(OCc3cccc(OC)c3)cccn2c1N(C)C(=O)c1ccccc1F | · | · | · | 0 | · | ·
Oc1ccc(/C=N/Nc2nccnc2Cl)c(O)c1 | 29 | -1 | 3 | -1 | -1 | 10*
N=c1c(C(=O)NCc2ccco2)cc2c(=O)n3ccccc3nc2n1CC1CCCO1 (configuration not stated) | 9 | · | 130* | 9 | · | 1
O=C(CNS(=O)(=O)c1ccc([N+](=O)[O-])cc1)N/N=C/c1ccc(O)cc1O | 3 | · | 3 | 0 | · | ·
CCN1CCc2nc(NC(=O)c3ccccc3)sc2C1 | 9 | 109* | 53* | 1 | 44 | 0
CC(C)c1ccc(OCC(=O)Nc2ccc(S(=O)(=O)Nc3ccccn3)cc2)cc1 | -60 | · | 0 | 0 | · | ·
Cc1nc(-c2ccccc2)cs1 | 28 | 1 | 0 | 0 | -1 | 5
SMILES | AI-2 QS mod | Runt-SMMHC FRET | RanGTP-Impb inh | proKLK7 act | Runt-CBFb FRET | Wee1 degr inh
Cc1ccc(C)c(OCc2nnc(NC(=O)c3ccc4c(c3)OCO4)s2)c1 | 18 | -11 | 0 | -1 | -2 | 11*
Cc1cc2c(c(=O)n1CCCn1ccnc1)C(c1ccco1)C(C#N)=C(N)O2 (configuration not stated) | 4 | 108* | 5 | 0 | 46 | 1
CC(C)CCNc1nc(N)c([N+](=O)[O-])c(N2CCCCCC2)n1 | 7 | · | -3 | 0 | · | ·
c1ccc(-c2cn3nc(-c4ccccc4)cnc3n2)cc1 | · | 0 | · | -3 | 0 | 5
Cc1ccc(-c2nnc(CN3CCCCC3C)o2)cc1 (configuration not stated) | 12 | · | 0 | 0 | · | ·
COc1ccccc1/C=C/C(=O)c1cc(Br)ccc1OC(=O)c1ccco1 | -11 | · | 6 | -2 | · | 13*
O=c1c(C(c2ccccc2)c2c(O)sc3ccccc3c2=O)c(O)sc2ccccc12 | 43 | -9 | 19* | 0 | -3 | -2
COc1ccc(C2OC(=O)CC2C(=O)NCc2ccc(Cl)cc2)cc1OC (configuration not stated) | 33 | 1 | -1 | 0 | 1 | -4
Cc1cccc(-n2nc(C)c3c(C(=O)O)cc(-c4cccs4)nc32)c1 | 35 | 1 | 5 | 1 | 0 | 3
COc1ccc(/C=c2\s/c(=C(/C#N)C(=O)NCc3ccco3)n(-c3ccccc3)c2=O)cc1 | -6 | -126 | 83* | -2 | -154 | 2
O=C(Nc1cnn(Cc2ccccc2)c1)c1cc2nc(-c3ccco3)cc(C(F)(F)F)n2n1 | 27 | 6 | 17* | 0 | -4 | 0
CC1Cc2ccccc2N1C(=O)COC(=O)c1ccccc1NCCO (configuration not stated) | 26 | · | 1 | 12 | · | ·
CC(=O)c1c(C)[nH]c(C(=O)N2CCCCCC2)c1C | 34 | 2 | 2 | 0 | 3 | 8.9*
COc1ccc2c(c1)SCCC2=O | 36 | 2 | 0 | -2 | 1 | 1
CC1=CC(C2CC(=O)N(c3ccc(C)cc3)C2=O)CC2C(=O)N(c3ccc(C)cc3)C(=O)C12 (configuration not stated) | 23 | -2 | 3 | 0 | -3 | 2
CN1CCN(S(=O)(=O)c2cccc(C(=O)Nc3sc4c(c3C(N)=O)CCCC4)c2)CC1 | -3 | 7 | -3 | 1 | -5 | -1
Cc1ccc2nc(NCCC(=O)O)nc(-c3ccccc3)c2c1 | 20 | 90* | 3 | 2 | 48 | -3
Clc1c2c(nc3ccccc13)CCC2 | 2 | · | 2 | 0 | · | ·
COc1ccc(O)c(C(=O)CC(=O)c2ccccc2C)c1 | 83 | -1 | 0 | -5 | 1 | 8.9*

Assay outcomes (PubChem BioAssay)
